Assay results gathered from unrelated publications.
Lines come from different studies, so protocols differ.
Effect on: cell growth or viability

C[C@H]1CNCCCN1c1nccc(-c2noc([C@@]3(C)CCCc4sc(N)c(C#N)c43)n2)n1  EC50 (NCI-H727; 5 days): > 1 µM
FC(F)(F)c1cc(OCc2cc(-c3ccc(Cl)cc3Cl)no2)c2ccccc2n1  IC50 (DND41; MTS; 72 h): > 100 µM
C#CCNC(=O)c1c(-c2ccc(OC)cc2)oc2ccc(O)c(CN3CCCCC3)c12  IC50 (J774.A1; resazurin; 18 h): 27.8 µM
COc1cc(C2C3=C(COC3=O)N(CCO)c3cc4c(cc32)CCC4)cc(OC)c1OC (centres unmarked)  IC50 (MCF-12A; ATP luminescence; 48 h): 5.5 µM
O=c1cc(OCc2cc(-c3ccccn3)no2)c2ccccc2o1  IC50 (DND41; MTS; 72 h): > 100 µM
C[C@H]1CN(C)CCCN1c1nccc(-c2noc([C@@]3(C)CCCc4sc(N)c(C#N)c43)n2)n1  EC50 (NCI-H727; 5 days): > 1 µM
Cc1nc(Nc2ncc(C(=O)Nc3c(C)cccc3Cl)s2)cc(N2CC[C@H](O)C2)n1  inhibition (JeKo-1; ATP luminescence; 10 µM, 72 h): 37%
FC(F)(F)c1ccc(-c2cc(CNc3cccc4cccnc34)on2)cc1  IC50 (DND41; MTS; 72 h): 82.3 µM
C[C@H]1CNCCN1c1nccc(-c2noc([C@@]3(C)CCCc4sc(N)c(C#N)c43)n2)n1  EC50 (NCI-H727; 5 days): > 1 µM
CCOc1ccc(-c2cc(C(=O)O)c(-c3ccc(Cl)cc3)o2)cc1  EC50 (WM 266-4; MTT; 48 h): 87 µM
C[C@H]1CNCCN1c1nccc(-c2onc3c2CCC[C@@]32CCCc3sc(N)c(C#N)c32)n1  EC50 (NCI-H727; 5 days): 0.406 µM
N/C(=N\O)c1ccc(-c2cc(CNc3cccc4cccnc34)on2)cc1  IC50 (DND41; MTS; 72 h): 2.3 µM
COc1cccc2c1C(=O)c1c(O)c3c(c(O)c1C2=O)C[C@@](O)(C(=O)CO)C[C@@H]3O[C@H]1C[C@H](N)[C@H](O)[C@H](C)O1  IC50 (SU-DHL10; ATP luminescence; 72 h): 0.32 µM
COc1ccc(-c2oc3ccc(O)c(CN4CCCCC4)c3c2C(=O)NCc2cn(Cc3ccccc3)nn2)cc1  IC50 (J774.A1; resazurin; 18 h): 8 µM
